Assay outcomes deposited in PubChem by Broad Institute.
Hits are enriched below; roughly 1.5% of the tested compounds scored in any of these assays.
ERp5 block: inhibitors of ERp5-driven insulin aggregation, primary screen, biochemical, turbidity, absorbance 650 nm, single point; actives 0.05% (n = 350,000); AID 651711, 2012; Protein disulfide-isomerase A6 (Homo sapiens), Q15084; 90 min; inhibition, % at 9.99 µM;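 active means mean replicate inhibition above about 25%, with every replicate also reaching it, limit read from the data, passing the limit was not always enough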
INS-1E GSIS act: GLuc luminescence reporter in INS-1E cells, primary screen for activators of glucose-dependent secretion of insulin | INS-1E GLuc reporter insulin secretion, 2-3 h | activation, % at 16.6 µM | actives 0.61% (n = 370,000);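 active means lowest replicate activation of at least 40%, so every replicate reaches that level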;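 further: 0% = median of neutral control wells and 100% = median of IBMX positive control wells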
S100A4 inh HTS: inhibitors of S100A4-myosin IIA peptide binding, primary screen, biochemical, fluorescence polarization, TAMRA-MyoIIA peptide. Protein S100-A4 (Homo sapiens), P26447. inhibition, % at 10.7 µM. actives 0.14% (n = 360,000). AID 652163, 2013;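 active means mean inhibition of at least 70% across replicates, with every replicate also reaching that level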
Target sequence (P26447 whole entry, looked up): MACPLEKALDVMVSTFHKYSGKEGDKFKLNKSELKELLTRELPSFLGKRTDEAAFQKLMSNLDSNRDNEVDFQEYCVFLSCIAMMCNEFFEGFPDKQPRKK
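Material: human S100A4 monomer with TAMRA-labelled myosin IIA peptide; buffer or medium: HEPES pH 7.2 with CaCl2, KCl, NaCl, DTT, Triton; compound dosing: one concentration per compound; schedule: 5 min incubation before reading; benchmarks: neutral control DMSO, positive control TFP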
PDI turbidity: inhibitors of human PDI, primary screen, biochemical, turbidity, single point, plate reader; PDI insulin aggregation turbidity, A650, 90 min; AID 588391, 2011; Protein disulfide-isomerase (Homo sapiens), P07237; inhibition, % at 10 µM; actives 0.052% (n = 350,000);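 active means mean inhibition across replicates of 30% or more, whatever share of single replicates reach that level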
Target sequence (P07237 whole entry, looked up): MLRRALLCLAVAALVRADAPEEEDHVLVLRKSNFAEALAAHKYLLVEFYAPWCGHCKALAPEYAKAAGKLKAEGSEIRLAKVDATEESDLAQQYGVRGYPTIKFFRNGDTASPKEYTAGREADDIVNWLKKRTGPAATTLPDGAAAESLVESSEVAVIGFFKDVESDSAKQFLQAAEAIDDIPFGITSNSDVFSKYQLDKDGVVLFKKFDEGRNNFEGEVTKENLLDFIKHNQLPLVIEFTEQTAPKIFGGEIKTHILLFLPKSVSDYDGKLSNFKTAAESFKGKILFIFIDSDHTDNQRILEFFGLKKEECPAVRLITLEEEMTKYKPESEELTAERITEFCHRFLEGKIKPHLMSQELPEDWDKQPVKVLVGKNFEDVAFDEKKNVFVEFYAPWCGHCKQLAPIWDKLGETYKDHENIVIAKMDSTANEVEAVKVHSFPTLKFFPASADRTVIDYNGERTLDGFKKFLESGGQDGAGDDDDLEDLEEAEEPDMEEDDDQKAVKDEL
SIRT5 inh: SIRT5 desuccinylase inhibitors, primary screen, biochemical, fluorescence imaging, single point, set 5; inhibition, % at 15 µM; actives 1.1% (n = 330,000); AID 652115, 2013; Purified SirT5, succinyl-peptide AMC, trypsin-coupled fluorescence; in the data active means inhibition above about 15%
* = called active by the depositor; . = not tested or not shown; ! = not active in a repeat.

SMILES	ERp5 block	INS-1E GSIS act	S100A4 inh HTS	PDI turbidity	SIRT5 inh
C[C@H](CO)N1C[C@H](C)[C@H](CN(C)S(=O)(=O)c2ccccc2)Oc2ccc(NS(=O)(=O)c3cn(C)cn3)cc2C1=O	-6	9	5	.	1
COC(=O)Cn1c(Cc2ccccc2)nc2ccccc21	-1	11	-1	4	-2
Cn1c(SCc2ccc(C#N)cc2)nnc1-c1ccccc1	-2	7	-2	2	21*
CCCNC(=O)C[C@H]1CC[C@@H]2[C@@H](COc3ccc(NC(=O)c4ccccc4)cc3C(=O)N2C)O1	64*	-8	-6	.	4
COc1ccc(N/C=C\C(=O)c2ccc(Br)cc2)cc1OC	.	131*	.	-6	.
C[C@H](CO)N1C[C@H](C)[C@@H](CN(C)Cc2ccc(Cl)c(Cl)c2)Oc2ccc(NC(=O)CCC(F)(F)F)cc2CC1=O	-5	-31	1	.	20*
CCN1[C@H](C(=O)NCc2ccccc2)[C@@H](CO)[C@@H]2Cn3c(ccc(-c4cccnc4)c3=O)[C@@H]21	-6	-4	-10	.	0
COc1ccc(S(=O)(=O)N(C)C[C@@H]2Oc3ccc(NC(=O)c4ccncc4)cc3C(=O)N([C@H](C)CO)C[C@@H]2C)cc1	64*	98	-12	.	-3
COc1ccc(CN(C)C[C@@H]2Oc3ccc(NS(=O)(=O)c4ccccc4)cc3C(=O)N([C@H](C)CO)C[C@@H]2C)cc1	3	3	6	.	0
CCNC(=O)[C@H]1[C@H](CO)[C@H]2Cn3c(ccc(-c4cccnc4)c3=O)[C@H]2N1Cc1ccc2c(c1)OCO2	4	18	1	.	12
Cc1ccc(S(=O)(=O)Nc2ccc3c(c2)CC(=O)N([C@@H](C)CO)C[C@H](C)[C@H](CN(C)Cc2ccc(-c4ccccc4)cc2)O3)cc1	-2	7	21	.	18*
C[C@@H](O)C#Cc1cnc2c(c1)C(=O)N([C@@H](C)CO)C[C@H](C)[C@@H](CN(C)C(=O)Cc1ccncc1)O2	18	22	-8	.	10
O=C(C[C@H]1CC[C@@H]2[C@H](COC[C@H](O)CN2Cc2ccccc2)O1)N1CCOCC1	1	16	9	.	6
CCn1c(/C=C/c2ccc(O)cc2)nc2ccccc2c1=O	1	6	-3	-1	-3
Cc1noc(C)c1NC(=O)N(C)C[C@@H]1Oc2ccc(NC(=O)Nc3ccc(F)cc3)cc2C(=O)N([C@@H](C)CO)C[C@@H]1C	2	-4	-1	.	-2
CC(=O)Nc1ccc(NC(=O)C(C)OC(=O)/C=C/c2cn(-c3ccccc3)nc2-c2cccnc2)cc1 (stereo not drawn)	.	392*	.	1	.
O=C(O)C1CCN(C(=O)CSc2nc3ccccc3c(=O)n2Cc2ccccc2)CC1	-3	43*	4	23	-1
COc1cc2c(cc1OC)C(c1ccccc1)N(C(=O)CCl)CC2 (stereo not drawn)	.	.	.	18	.
COc1ccccc1NC(=O)c1ccc(S(=O)(=O)N2CCOCC2)cc1	.	.	.	2	.
C[C@H](CO)N1C[C@H](C)[C@@H](CN(C)C(=O)NC2CCCCC2)Oc2ccc(NC(=O)Nc3ccc(F)cc3)cc2CC1=O	-2	-5	-12	.	-2
CCn1c(SCC(=O)Nc2cc(C)on2)nc2sc3c(c2c1=O)CCCC3	2	8	-6	-1	-10
COc1ccc(S(=O)(=O)Nc2ccc3c(c2)C(=O)N([C@@H](C)CO)C[C@@H](C)[C@H](CN(C)S(=O)(=O)c2ccc(C)cc2)OCCCC[C@@H](C)O3)cc1	1	7	-2	.	18*
CCOC(=O)[C@]12CCC=C1N(Cc1cccc3ccccc13)C(=O)[C@H](CC(=O)NCc1cccc3ccccc13)C2	0	3	-6	.	-8
C[C@@H]1CN([C@@H](C)CO)C(=O)c2cc(NS(=O)(=O)c3cn(C)cn3)ccc2O[C@@H](C)CCCCO[C@@H]1CN(C)C(=O)Cc1ccccc1	5	3	-18	.	-1
O=C(CCCN1C(=O)C(=Cc2ccc3c(c2)OCO3)SC1=S)Nc1ccc(C(=O)O)c(O)c1	0	-8	-3	-2	34*
SMILES	ERp5 block	INS-1E GSIS act	S100A4 inh HTS	PDI turbidity	SIRT5 inh
COc1cccc(CN2C[C@@H]3N[C@H](C2)C3c2ccc(-c3ccccc3OC)cc2)c1 (stereo partly drawn)	1	82*!	17	.	4
CC(C)(C)OC(=O)NCc1ccc(CNC(=O)c2nc[nH]c2C(=O)NCc2ccc(CNC(=O)OC(C)(C)C)cc2)cc1	4	-5	-20	21	16*
COc1ccccc1N=C1SC(C(=O)Nc2cccc(Cl)c2Cl)C(N)=C1C(N)=O (stereo not drawn)	-10	-2	-7	-3	21*
COc1ccc(NC(=O)N2C[C@H](O)COC[C@@H]3O[C@@H](CC(=O)N4CCCCC4)CC[C@H]32)cc1	-4	-1	-4	.	25*
COc1ccc(NC(=O)N2CC(=O)N3[C@H](CO)[C@H](c4ccc(C#CCC5CCCC5)cc4)[C@@H]3C2)cc1	-2	-5	-2	.	2
CCNC(=O)C[C@@H]1CC[C@@H](NS(=O)(=O)c2ccc(F)cc2)[C@H](CO)O1	-1	-2	96*	.	0
CCCCCCCNC(=O)C1(CC2CC(c3ccccc3)=NO2)CCN(C(=O)OC(C)(C)C)CC1 (stereo not drawn)	1	6	-7	-2	17*
CCOC(=O)C1(C)CCCN(C(=O)c2ccccc2)C1 (stereo not drawn)	1	-5	-4	-3	6
O=C(c1ccccn1)N1CC(=O)N2[C@H](CO)[C@H](c3ccc(C4=CCCC4)cc3)[C@@H]2C1	-1	-3	1	.	2
O=C(N/N=C/c1ccc(OC(=O)c2ccccc2)cc1)c1ccc(CN2CCOCC2)cc1	.	.	.	-6	.
COc1ccc(C2/C=C\CN(S(=O)(=O)c3cccc4cccnc34)CC(=O)N2Cc2ccc(F)cc2)cc1 (stereo not drawn)	1	16	91*	0	.
COc1ccc(C2=Nn3c(nnc3-c3ccccc3Cl)SC2)cc1OCC1CC1	3	39	-20	4	.
CCn1nc(C(=O)Nc2ccc3nc(C)sc3c2)c2ccccc2c1=O	.	53*	.	2	.
C[C@@H]1CN([C@H](C)CO)C(=O)c2cc(-c3cccc(C#N)c3)cnc2O[C@H]1CN(C)Cc1ccncc1	2	0	2	.	-2
CCOc1cc(OCC)cc(C(=O)Nc2cccnc2)c1	0	41*	-7	0	-1
COc1ccc(CN2C(=O)CCC2(C)c2nnnn2-c2c(C)cccc2C)cc1 (stereo not drawn)	6	21	-5	.	.
